{
  "source": "ChEMBL document CHEMBL3627626",
  "about": "“6-Substituted Pyrrolo[2,3-d]pyrimidine Thienoyl Regioisomers as Targeted Antifolates for Folate Receptor α and the Proton-Coupled Folate Transporter in Human Tumors” (J Med Chem, 2015)",
  "key": {"[1]": {"target": "T1, Trifunctional purine biosynthetic protein adenosine-3 (Homo sapiens, UniProt P22102)", "T1 sequence (P22102 whole entry)": "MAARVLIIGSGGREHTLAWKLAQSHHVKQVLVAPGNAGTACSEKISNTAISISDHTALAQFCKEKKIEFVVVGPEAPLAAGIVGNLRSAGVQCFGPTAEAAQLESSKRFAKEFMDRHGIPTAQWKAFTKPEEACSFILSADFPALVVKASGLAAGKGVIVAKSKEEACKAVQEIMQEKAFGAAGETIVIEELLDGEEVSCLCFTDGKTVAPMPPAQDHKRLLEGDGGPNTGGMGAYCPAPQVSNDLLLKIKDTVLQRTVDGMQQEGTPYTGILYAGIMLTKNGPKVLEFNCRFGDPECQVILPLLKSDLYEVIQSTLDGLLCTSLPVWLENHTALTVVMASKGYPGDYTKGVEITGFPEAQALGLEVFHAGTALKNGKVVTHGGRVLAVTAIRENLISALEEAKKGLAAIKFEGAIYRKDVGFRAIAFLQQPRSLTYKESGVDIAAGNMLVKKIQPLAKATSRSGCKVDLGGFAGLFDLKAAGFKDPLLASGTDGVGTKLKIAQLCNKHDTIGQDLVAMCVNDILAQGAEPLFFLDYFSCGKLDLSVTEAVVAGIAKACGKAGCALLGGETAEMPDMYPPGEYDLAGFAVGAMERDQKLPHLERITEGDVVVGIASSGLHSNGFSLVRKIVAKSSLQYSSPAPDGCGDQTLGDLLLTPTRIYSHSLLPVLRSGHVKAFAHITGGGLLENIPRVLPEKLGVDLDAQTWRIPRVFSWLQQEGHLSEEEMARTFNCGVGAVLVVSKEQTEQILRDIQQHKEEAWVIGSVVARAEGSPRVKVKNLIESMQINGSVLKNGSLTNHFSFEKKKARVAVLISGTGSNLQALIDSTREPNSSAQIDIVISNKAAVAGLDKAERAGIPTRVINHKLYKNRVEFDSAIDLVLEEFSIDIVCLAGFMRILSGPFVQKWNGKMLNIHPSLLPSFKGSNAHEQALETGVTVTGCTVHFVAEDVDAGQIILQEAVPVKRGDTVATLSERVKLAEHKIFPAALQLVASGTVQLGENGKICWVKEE", "assay": "Inhibition of human recombinant His-tagged GARFTase assessed as formation of 5,8-dideazafolate from 10-formyl-5,80-dideazafolic acid measured every 15 secs over 20 mins by spectrophotometric analysis"}, "[2]": {"target": "T1, Trifunctional purine biosynthetic protein adenosine-3", "assay": "Inhibition of GARFTase in human KB cells expressing FRalpha/PCFT/RFC assessed as incorporation of [14C(U)]-glycine into [14C]-formyl GAR preincubated for 1 hr followed by azaserine, L-glutamine, 14C(U)]-glycine addition measured after 16 hrs", "assay_type": "cell-based", "outline": "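In situ assay in KB cells. Cells were exposed to a range of drug concentrations with [14C]glycine for 16 h under proliferation-assay conditions, with azaserine present. Radiolabelled metabolites were extracted and separated on anion exchange columns, and [14C]formyl GAR quantified. Mean ±SE of three experiments.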"}, "[3]": {"target": "T2, Trifunctional purine biosynthetic protein adenosine-3 (Homo sapiens) (UniProt P22102)", "T2 sequence (whole entry)": "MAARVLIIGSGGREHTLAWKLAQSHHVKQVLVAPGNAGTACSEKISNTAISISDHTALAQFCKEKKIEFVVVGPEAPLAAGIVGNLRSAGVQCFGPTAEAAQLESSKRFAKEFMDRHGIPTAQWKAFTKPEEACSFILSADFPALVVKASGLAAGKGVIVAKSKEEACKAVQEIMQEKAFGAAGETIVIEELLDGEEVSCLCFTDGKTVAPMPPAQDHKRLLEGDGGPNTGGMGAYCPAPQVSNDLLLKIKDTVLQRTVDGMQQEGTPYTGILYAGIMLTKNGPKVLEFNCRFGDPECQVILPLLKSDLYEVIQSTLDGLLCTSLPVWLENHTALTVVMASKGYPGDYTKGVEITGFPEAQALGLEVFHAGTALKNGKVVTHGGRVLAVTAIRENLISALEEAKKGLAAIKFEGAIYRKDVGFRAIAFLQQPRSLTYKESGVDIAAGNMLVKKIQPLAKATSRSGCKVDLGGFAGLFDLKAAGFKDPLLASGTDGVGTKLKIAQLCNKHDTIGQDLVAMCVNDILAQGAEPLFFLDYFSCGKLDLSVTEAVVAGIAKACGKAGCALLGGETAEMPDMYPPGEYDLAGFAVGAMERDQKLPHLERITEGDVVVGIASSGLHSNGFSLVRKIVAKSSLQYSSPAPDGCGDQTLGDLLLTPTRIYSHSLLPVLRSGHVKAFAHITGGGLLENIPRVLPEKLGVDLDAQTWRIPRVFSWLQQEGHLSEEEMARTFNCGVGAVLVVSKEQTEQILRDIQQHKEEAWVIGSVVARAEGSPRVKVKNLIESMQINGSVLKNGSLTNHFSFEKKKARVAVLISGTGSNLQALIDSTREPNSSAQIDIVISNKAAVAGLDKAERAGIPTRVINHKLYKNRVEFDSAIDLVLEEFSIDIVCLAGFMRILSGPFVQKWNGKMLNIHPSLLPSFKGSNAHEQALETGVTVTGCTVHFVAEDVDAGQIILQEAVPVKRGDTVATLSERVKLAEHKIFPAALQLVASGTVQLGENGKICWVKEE", "assay": "Inhibition of GARFTase in human KB cells expressing FRalpha/PCFT/RFC assessed as cell growth inhibition after 96 hrs by CellTiter-Blue assay in presence of adenosine", "assay_type": "cell-based"}, "[4]": {"target": "T2, Trifunctional purine biosynthetic protein adenosine-3 (Homo sapiens)", "assay": "Inhibition of GARFTase in human KB cells expressing FRalpha/PCFT/RFC assessed as cell growth inhibition after 96 hrs by CellTiter-Blue assay in presence of AICA", "assay_type": "cell-based"}, "[5]": {"tested_on": "R2", "assay": "Cytotoxicity against PCFT-null Chinese hamster R2 cells assessed as cell growth inhibition after 96 hrs by CellTiter-Blue assay", "assay_type": "cell-based, Cricetulus griseus", "details": "R2, 96 h"}, "[6]": {"tested_on": "R2", "assay": "Cytotoxicity against Chinese hamster R2 cells transfected with empty PCDNA3 assessed as cell growth inhibition after 96 hrs by CellTiter-Blue assay", "assay_type": "cell-based, Cricetulus griseus"}, "[7]": {"tested_on": "KB", "assay": "Antiproliferative activity against human KB cells expressing FRalpha/PCFT/RFC assessed as cell growth inhibition after 96 hrs by CellTiter-Blue assay", "assay_type": "functional, cell-based"}, "[8]": {"tested_on": "KB", "assay": "Antiproliferative activity against human KB cells expressing FRalpha/PCFT/RFC assessed as cell growth inhibition after 96 hrs by CellTiter-Blue assay in presence of 200 nM folic acid", "assay_type": "functional, cell-based"}, "[9]": {"target": "Folate receptor alpha (Homo sapiens) (UniProt P15328)", "sequence (P15328 25-234 limits assumed)": "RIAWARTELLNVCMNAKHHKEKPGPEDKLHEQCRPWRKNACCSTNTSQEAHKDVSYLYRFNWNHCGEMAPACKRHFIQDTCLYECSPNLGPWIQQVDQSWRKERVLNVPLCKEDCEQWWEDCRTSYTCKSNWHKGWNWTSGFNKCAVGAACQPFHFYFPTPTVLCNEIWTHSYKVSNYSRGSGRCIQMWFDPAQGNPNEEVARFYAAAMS", "assay": "Displacement of [3H]-folic acid from human FRalpha expressed in Chinese hamster RT16 cells after 15 mins relative to folic acid", "assay_type": "cell-based", "outline": "(§1)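 Competitive binding to surface folate receptor on RT16 (FRα) or D4 (FRβ) CHO cells. Cells were acid-washed (pH 3.5) to strip bound folate, then incubated in HEPES-buffered saline pH 7.4 with 50 nM [3H]folic acid plus unlabeled ligand (0–1000 nM) for 15 min at 0 °C. Bound label was normalised to protein. Affinity is the inverse molar ratio for 50% displacement, with folic acid set to 1. Mean of 4–10 experiments ±SE.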"}, "[10]": {"target": "T3, Proton-coupled folate transporter (Homo sapiens) (UniProt Q96NT5)", "T3 sequence (whole entry)": "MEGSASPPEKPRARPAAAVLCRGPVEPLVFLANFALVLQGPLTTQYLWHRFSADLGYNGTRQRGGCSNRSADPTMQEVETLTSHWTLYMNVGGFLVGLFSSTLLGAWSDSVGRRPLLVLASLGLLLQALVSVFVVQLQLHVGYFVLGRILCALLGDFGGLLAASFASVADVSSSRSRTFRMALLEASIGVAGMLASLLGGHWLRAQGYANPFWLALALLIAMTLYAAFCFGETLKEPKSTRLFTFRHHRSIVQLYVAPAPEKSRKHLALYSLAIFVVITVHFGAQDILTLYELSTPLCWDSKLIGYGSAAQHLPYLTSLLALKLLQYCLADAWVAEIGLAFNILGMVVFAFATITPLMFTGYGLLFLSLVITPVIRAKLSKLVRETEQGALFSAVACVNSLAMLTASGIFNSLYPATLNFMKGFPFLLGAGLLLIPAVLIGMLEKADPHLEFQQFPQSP", "assay": "Binding affinity to human PCFT expressed in Chinese hamster R2/PCFT4 cells assessed as cell growth inhibition after 96 hrs by CellTiter-Blue assay in presence of 200 nM folic acid", "assay_type": "cell-based", "outline": "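Human-PCFT-transfected R2 CHO cells, precultured with G418, were plated at ~2500–5000 cells/well across a range of drug concentrations. Medium was folate-free RPMI 1640 (pH 7.2) with 25 nM LCV and 10% dialyzed FBS. Parallel wells received 200 nM folic acid. Incubated up to 96 h, then read with CellTiter Blue fluorescence (ex 560/em 590 nm).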"}, "[11]": {"target": "T2, Trifunctional purine biosynthetic protein adenosine-3 (Homo sapiens)", "assay": "Inhibition of GARFTase in human KB cells expressing FRalpha/PCFT/RFC assessed as cell growth inhibition after 96 hrs by CellTiter-Blue assay in presence of thymidine", "assay_type": "cell-based"}, "[12]": {"target": "Folate receptor beta (Homo sapiens) (UniProt P14207)", "sequence (P14207 17-230 limits assumed)": "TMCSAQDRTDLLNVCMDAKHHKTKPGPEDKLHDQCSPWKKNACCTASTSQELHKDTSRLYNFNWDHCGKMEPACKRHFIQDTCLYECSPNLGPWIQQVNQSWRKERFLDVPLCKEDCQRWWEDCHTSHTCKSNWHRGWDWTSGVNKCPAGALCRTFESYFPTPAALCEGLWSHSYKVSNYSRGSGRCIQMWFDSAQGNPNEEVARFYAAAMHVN", "assay": "Displacement of [3H]-folic acid from human FRbeta expressed in Chinese hamster D4 cells after 15 mins relative to folic acid", "assay_type": "cell-based", "outline": "as §1"}},
  "note": "Activity calls are given as the source filed them. The calls are words filed in the database; no cut-off is given here.",
  "data": [
    {"smiles": "Nc1nc(N)c2c(CCCc3cc(C(=O)N[C@@H](CCC(=O)O)C(=O)O)cs3)coc2n1", "values": [
      {"measurement": "Ki", "setting": "[1]", "value": 6500, "unit": "nM"},
      {"measurement": "IC50", "setting": "[2]", "value": 101, "unit": "nM"},
      {"measurement": "inhibition", "setting": "[3]", "value": "inactive"},
      {"measurement": "inhibition", "setting": "[4]", "value": "inactive"},
      {"measurement": "IC50", "setting": "[5]", "value": "> 1000", "unit": "nM"},
      {"measurement": "IC50", "setting": "[6]", "value": "> 1000", "unit": "nM"},
      {"measurement": "IC50", "setting": "[7]", "value": 70.3, "unit": "nM"},
      {"measurement": "IC50", "setting": "[8]", "value": "> 1000", "unit": "nM"}
    ]},
    {"smiles": "Nc1nc2[nH]c(CCCc3csc(C(=O)N[C@@H](CCC(=O)O)C(=O)O)c3)cc2c(=O)[nH]1", "values": [
      {"measurement": "Ki", "setting": "[1]", "value": 13, "unit": "nM"},
      {"measurement": "Activity", "setting": "[9]", "value": 60, "unit": "%"},
      {"measurement": "IC50", "setting": "[2]", "value": 2.4, "unit": "nM"},
      {"measurement": "inhibition", "setting": "[3]", "value": "inactive"},
      {"measurement": "Activity", "setting": "[10]", "value": "Active"},
      {"measurement": "inhibition", "setting": "[4]", "value": "inactive"},
      {"measurement": "inhibition", "setting": "[11]", "value": "Active"},
      {"measurement": "IC50", "setting": "[5]", "value": 355, "unit": "nM"},
      {"measurement": "IC50", "setting": "[6]", "value": "> 1000", "unit": "nM"},
      {"measurement": "IC50", "setting": "[7]", "value": 0.17, "unit": "nM"},
      {"measurement": "IC50", "setting": "[8]", "value": 337, "unit": "nM"},
      {"measurement": "Activity", "setting": "[12]", "value": 35, "unit": "%"}
    ]},
    {"smiles": "Nc1nc(N)c2c(CCCc3csc(C(=O)N[C@@H](CCC(=O)O)C(=O)O)c3)coc2n1", "values": [
      {"measurement": "Ki", "setting": "[1]", "value": 5500, "unit": "nM"},
      {"measurement": "IC50", "setting": "[2]", "value": 82, "unit": "nM"},
      {"measurement": "inhibition", "setting": "[3]", "value": "inactive"},
      {"measurement": "inhibition", "setting": "[4]", "value": "inactive"}
    ]}
  ]
}
